Measurements: ChEMBL document CHEMBL4765412, “(±)-trans-2-phenyl-2,3-dihydrobenzofurans as leishmanicidal agents: Synthesis, in vitro evaluation and SAR analysis” (Eur J Med Chem, 2020)

What was measured:
[1] = Selectivity index, ratio of IC50 for cytotoxicity against rat L6 cells to IC50 for antileishmanial activity against Leishmania donovani MHOM/ET/67/L82 amastigotes; assay type: toxicity, cell-based; conditions: read-out: Ratio IC50
Leishmania donovani = assay: Antileishmanial activity against Leishmania donovani MHOM/ET/67/L82 amastigotes assessed as growth inhibition incubated for 70 hrs by resazurin based inverted microscopic analysis; assay type: functional, organism-based; conditions: Leishmania donovani, MHOM/ET/67/L82, 70 h
Method in brief: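 Axenic L. donovani amastigotes (MHOM/ET/67/L82); racemates tested unless stated; miltefosine as positive control. Some values come from a separate run and were rescaled by that run's relative miltefosine IC50.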

L6 = assay: Cytotoxicity against rat L6 cells assessed as reduction in cell viability incubated for 70 hrs by resazurin staining based inverted microscopic analysis; conditions: L6, 70 h
Method in brief: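 Rat L-6 skeletal myoblast line; racemates tested unless stated.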

[2] = Metabolic stability in mouse liver microsomes assessed as metabolite formation by glucuronidation at 100 umol/L incubated for 90 mins in presence of UDPGA by LC-MS analysis; conditions: 1.5 h, 100 µM
[3] = Metabolic stability in mouse liver microsomes assessed as metabolite formation by ester hydrolysis at 100 umol/L incubated for 90 mins in absence of UDPGA by LC-MS analysis; conditions: 1.5 h, 100 µM

With `C[C@H]1c2cc(/C=C/C(=O)O)ccc2O[C@@H]1c1ccc(O)cc1` (racemic) the selectivity ratio [1] was 13.1, the IC50 (Leishmania donovani) was 5.64 µM and the IC50 (L6) was 73.9 µM.
`COc1ccc([C@H]2Oc3ccc(/C=C/C(=O)OC(C)(C)C)cc3[C@@H]2CO)cc1OC` (racemic) showed a selectivity ratio [1] of 2.1, an IC50 (Leishmania donovani) of 10.7 µM and an IC50 (L6) of 22.9 µM.
For `C[C@H]1c2cc(Br)ccc2O[C@@H]1c1ccc(O)cc1` (racemic), the selectivity ratio [1] was 1.7, the IC50 (Leishmania donovani) was 32.5 µM and the IC50 (L6) was 56.6 µM.
For `CC(=O)Oc1ccc([C@H]2Oc3ccc(/C=C/C(=O)OC(C)(C)C)cc3[C@@H]2C(=O)OC(C)(C)C)cc1` (racemic), the selectivity ratio [1] was 5.7, the IC50 (Leishmania donovani) was 2.06 µM and the IC50 (L6) was 11.8 µM.
`CC(C)(C)OC(=O)/C=C/c1ccc2c(c1)[C@H](CO)[C@@H](c1ccc(O)cc1)O2` (racemic) gave a selectivity ratio [1] of 2, an IC50 (Leishmania donovani) of 17.1 µM and an IC50 (L6) of 33.8 µM.
Work on `OC[C@H]1c2cc(-c3ccc(O)cc3)ccc2O[C@@H]1c1ccc(O)cc1` (racemic) yielded a selectivity ratio [1] of 2.7, an IC50 (Leishmania donovani) of 16.5 µM and an IC50 (L6) of 44.5 µM.
`COc1cc([C@H]2Oc3ccccc3[C@@H]2C)cc(I)c1O` (racemic) gave a selectivity ratio [1] of 3.5, an IC50 (Leishmania donovani) of 13.4 µM and an IC50 (L6) of 46.9 µM.
For `OC[C@H]1c2cc(Br)ccc2O[C@@H]1c1ccc(O)c(O)c1` (racemic), the selectivity ratio [1] was 0.2, the IC50 (Leishmania donovani) was 17.8 µM and the IC50 (L6) was 3.93 µM.
For `CC(C)OC(=O)/C=C/c1cc(O)c2c(c1)[C@H](C(=O)OC(C)C)[C@@H](c1ccc(O)c(O)c1)O2` (racemic), the selectivity ratio [1] was 18.9, the Drug metabolism [2] was “Metabolite_Detected” and the IC50 (Leishmania donovani) was 0.54 µM. For the same compound, the IC50 (L6) was 10.2 µM and the Drug metabolism [3] was “Metabolite_Detected”.
`OC[C@H]1c2cc(-c3cccnc3F)ccc2O[C@@H]1c1ccc(O)cc1` (racemic) gave a selectivity ratio [1] of 2.8, an IC50 (Leishmania donovani) of 18.8 µM and an IC50 (L6) of 52.4 µM.
`COc1ccc([C@H]2Oc3ccc(/C=C/C(=O)OC(C)(C)C)cc3[C@@H]2C)cc1` (racemic) showed a selectivity ratio [1] of 10, an IC50 (Leishmania donovani) of 4.01 µM and an IC50 (L6) of 40.1 µM.
Work on `Cc1ccc(-c2ccc3c(c2)[C@H](CO)[C@@H](c2ccc(O)cc2)O3)s1` (racemic) yielded a selectivity ratio [1] of 1, an IC50 (Leishmania donovani) of 16.1 µM and an IC50 (L6) of 15.8 µM.
`COc1ccc([C@H]2Oc3ccc(/C=C/C(=O)OC(C)(C)C)cc3[C@@H]2CF)cc1OC` (racemic) gave a selectivity ratio [1] of 2.6, an IC50 (Leishmania donovani) of 13 µM and an IC50 (L6) of 34 µM.
Compound `O=S(=O)(OC[C@H]1c2ccccc2O[C@@H]1c1ccc(OS(=O)(=O)c2ccccn2)cc1)c1ccccn1` (racemic) has a selectivity ratio [1] of 29.9, an IC50 (Leishmania donovani) of 6.31 µM and an IC50 (L6) of 189 µM.
For `O=Cc1ccc(-c2ccc3c(c2)[C@H](CO)[C@@H](c2ccc(O)cc2)O3)cc1` (racemic), the selectivity ratio [1] was 1.5, the IC50 (Leishmania donovani) was 37.7 µM and the IC50 (L6) was 55.9 µM.
Compound `CC(C)(C)OC(=O)/C=C/c1ccc2c(c1)[C@H](C(=O)OC(C)(C)C)[C@@H](c1ccc(OC(C)(C)C)cc1)O2` (racemic) has a selectivity ratio [1] of 15.5, an IC50 (Leishmania donovani) of 13.1 µM and an IC50 (L6) of 202 µM.
`C/C=C/c1cc(OC)c2c(c1)[C@H](C)[C@@H](c1ccc(O)c(OC)c1)O2` (racemic) [LICARIN A] gave a selectivity ratio [1] of 1, an IC50 (Leishmania donovani) of 6.45 µM and an IC50 (L6) of 6.21 µM.
